# From PubChem BioAssay
# EBI2 antag: EBI2 receptor antagonists, beta-arrestin recruitment, primary screen, cell-based, luminescence, 7a,25-OHC stimulation, uHTS; hit rate 0.81% among 360,000; inhibition, % at 5 µM; G-protein coupled receptor 183 (Homo sapiens), P32249; 7a,25-OHC stimulated; in the data active = inhibition above about 38%;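 note: enzyme fragment complementation signal reports receptor beta-arrestin coupling in cells; 0% = agonist plus DMSO wells and 100% = wells without agonist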
# MC4R barr agon: MC4R agonists recruiting beta-arrestin, primary screen, cell-based, luminescence, agonist arm of biased-ligand search; Melanocortin receptor 4 (Homo sapiens), P32245; hit rate 0.98% among 360,000; activation, % at 8.9 µM; U2OS MC4R beta-arrestin complementation; percent of melanotan II response, DMSO zero;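 active = activation above a per-plate cutoff, the mean activation of sample wells on that plate plus 3 SD, cut at about 8% in these data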
# Target sequence (P32245 whole entry, looked up): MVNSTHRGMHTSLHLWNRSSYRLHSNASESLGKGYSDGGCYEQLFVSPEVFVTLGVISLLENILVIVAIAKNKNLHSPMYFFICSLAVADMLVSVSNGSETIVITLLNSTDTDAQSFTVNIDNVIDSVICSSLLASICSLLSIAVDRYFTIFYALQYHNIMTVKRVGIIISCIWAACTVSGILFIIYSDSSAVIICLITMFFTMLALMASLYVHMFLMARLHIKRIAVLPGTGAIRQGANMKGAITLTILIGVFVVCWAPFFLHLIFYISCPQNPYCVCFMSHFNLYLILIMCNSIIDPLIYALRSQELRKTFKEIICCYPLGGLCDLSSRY
# Myeloid diff MLP: induction of myeloid progenitor differentiation, primary screen, cell-based, flow cytometry, MLPCN library. ER-HoxA9 myeloid progenitors, lysozyme-GFP differentiation. calls only at 10 µM. hit rate 1% among 360,000. AID 624256, 2012;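 active = normalized GFP-positive differentiation at or above the plate's own cutoff, the solvent-only control mean plus 3 SD; inconclusive = no clear call, values can overlap the other calls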;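 note: cells exposed to compound for four days before flow analysis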
# MC4R antag cAMP: MC4R antagonists of cAMP signaling, primary screen, cell-based, TR-FRET, antagonist arm of biased-ligand search; AID 540295, 2011; inhibition, % at 6.5 µM; Melanocortin receptor 4 (Homo sapiens), P32245; hit rate 0.48% among 360,000; MC4R-expressing cells, MTII-stimulated cAMP, LANCE TR-FRET;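 active = inhibition above its plate's cutoff, the mean of tested wells on that plate plus 3 SD, cut at about 29% in these data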;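 note: 0% = Melanotan II alone and 100% = Melanotan II plus saturating MCL0020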
#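 Material: human MC4R-expressing U2OS cells. Probe or stimulus: Melanotan II challenge. Dosing: 6.5 µM single dose. Times: 30-min compound, 1-h challenge, 1-h detection, room temperature. Technique: TR-FRET with Eu-cAMP and labeled anti-cAMP, 671 nm. Replication: singlicate.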
# Granule exo inh: LAMP-1 surface exposure blockers, TALL-104 cells – cell-based, flow cytometry, MLPCN library, primary screen; TALL-104 LAMP-1 surface exposure; cells stimulated with thapsigargin and PMA; inhibition, % at 10 µM; hit rate 0.66% among 360,000;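 active = inhibition above about 55%, limit read from the data; inconclusive = no clear call, values can overlap the other calls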
# U2OS cAMP counter: nonselective cAMP signaling inhibitors, parental cells, counter-screen for MC4R biased antagonist project, cell-based, TR-FRET, U2OS, forskolin, triplicate. shares compounds with MC4R antag cAMP. LANCE TR-FRET. inhibition, % at 6.5 µM. hit rate 26% among 1,600;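 active = mean inhibition over triplicates above the low-control well mean plus 3 SD, set per campaign, cut at about 13% in these data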;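 note: signal is single emission at 671 nm which falls as cellular cAMP rises; 0% = forskolin-stimulated wells and 100% = buffer without forskolin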
# MC4R antag conf: MC4R cAMP antagonists, retest, confirmation, cell-based, TR-FRET; hit rate 27% among 1,600; inhibition, % at 6.5 µM; MC4R-expressing cells, MTII-stimulated cAMP; shares compounds with MC4R antag cAMP; AID 602195, 2012; in the data active = inhibition above about 29%;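 note: 0% = agonist stimulated wells alone and 100% = agonist stimulated wells plus saturating reference antagonist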
# Active calls of the source: *; i = inactive; ? = inconclusive; / = no result given. Only some compounds are listed: those with a hit (about 3.7% of all), similar ones and a draw of the others.
SMILES,EBI2 antag,MC4R barr agon,Myeloid diff MLP,MC4R antag cAMP,Granule exo inh,U2OS cAMP counter,MC4R antag conf
COc1cc([N+](=O)[O-])ccc1NC(=S)NC(=O)CC(C)(C)C,7,-3,i,30*,15,6,32*
CC(C)[C@H](NC(=O)OC(C)(C)C)c1nnc(S(=O)(=O)Cc2c(F)cccc2Cl)o1,8,-3,/,64*,34,27*,34*
Cc1ccc(C(=O)COc2ccccc2C(=O)Nc2ccccc2)cc1,-13,2,i,23,-1,/,/
Cc1noc(C(=O)Nc2cccc(O)c2)c1Cl,-7,1,i,29*,-1,4,-3
CCC1=NN(S(=O)(=O)c2ccc(C)cc2)C(O)(C(F)(F)F)C1 (centres undefined),-8,1,i,29*,2,-2,-7
Cc1ccc(S(=O)(=O)N2CCN(C(=O)CC(C)n3nc(C)c(Cl)c3C)CC2)cc1 (centres undefined),14,2,?,0,13,/,/
CN(C)c1ccnc(Nc2ccc(O)cc2)c1C#N,8,1,i,29*,-6,-1,3
C/C(=N\Nc1ccc(Cl)cc1)c1c(O)cc(C)oc1=O,0,3,i,17,2,/,/
COc1ccccc1CCC(=O)OCC(=O)Nc1ccc(C(N)=O)cc1,0,0,i,-3,10,/,/
CCC(C)(C)NC(=O)CN(Cc1ccc2c(c1)OCO2)C(=O)CCC(=O)Nc1cc(C)ccn1,5,2,i,30*,24,-2,-5
Cc1nn(C)c(C)c1NS(=O)(=O)c1ccccc1Cl,-3,1,i,5,8,/,/
CN1CCN(C(=O)/C=C/c2cn(-c3ccccc3)nc2-c2ccc3c(c2)OCCO3)CC1,14,-1,i,36*,5,7,23
Cc1ccc(OCCOc2ccc(Br)cc2)c([N+](=O)[O-])n1,9,0,i,1,-1,/,/
COc1cc2c(cc1OC)C(C(=O)NC(C)c1ccccc1)CC(=O)N2 (centres undefined),0,0,i,-8,-4,/,/
CC(C)c1nnc(NC(=O)c2nc(S(=O)(=O)Cc3ccccc3)ncc2Cl)s1,35,-3,?,51*,12,25*,47*
CC(C)(O)C#Cc1ccc(CN2CCCC(CNC(=O)c3ccco3)C2)cc1 (centres undefined),-1,-1,i,0,-1,/,/
CC(=O)NS(=O)(=O)c1ccc(N=c2ssc3c2-c2cc(C)c(C)cc2NC3(C)C)cc1,0,-2,i,31*,0,3,16
CC1(C(=O)NC2CCCCCCC2)CCC(=O)N1Cc1cccs1 (centres undefined),2,-1,i,-1,-2,/,/
CC(C)C/C=C1\CCc2c([nH]c3ccccc23)C1=O,-1,5,i,8,-3,/,/
COc1ccc(-n2nc(C(C)=O)c(=O)[nH]c2=O)cc1,-7,1,i,9,0,/,/
CC(=O)c1sc(NC(=O)c2cccc(N3C(=O)CCC3=O)c2)nc1-c1ccccc1,-2,-2,i,68*,15,10,1
COc1ccc(C(C(=O)NC(C)(C)C)N(C(=O)CCC(=O)Nc2cc(C)on2)c2ccccc2F)cc1 (centres undefined),-6,2,i,30*,2,-1,-8
CC(C)[C@H](CN1CCC[C@H]1CN1C(N)=NC[C@@H]1Cc1ccccc1)N1C[C@@H](Cc2ccccc2)N(CCc2ccc(Cl)c(Cl)c2)C1=N,0,1,i,31*,-3,-6,43*
